Measurements from ChEMBL document CHEMBL1122980, “Stereoselective metabolism of conformational analogues of warfarin by beta-naphthoflavone-inducible cytochrome P-450” (J Med Chem, 1985).

Species on record: Rattus norvegicus
Assay: Rate of metabolism in liver microsomes (BNF treated rats)
Type: ADME
Method in brief: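 Liver microsomes pooled from three male Sprague–Dawley rats (140–170 g) given BNF ip (80 mg/kg in corn oil) daily for 3 days, taken on day 4. Microsomal protein 2 mg/mL. Substrate added after 2-min equilibration, 200 μg/mL in acetone, or warfarin also in pH 7.4 phosphate buffer. Incubated 20 min at 37 °C, triplicate. Hydroxy metabolites quantified by GC/MS against deuterated internal standards. Rates given per nmol P-450 per min, mean ±SD.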

Q: How did the RPF turn out when `CO[C@]1(C)C[C@H](c2ccccc2)c2c(c3ccc(O)cc3oc2=O)O1` was run?
A: 12.8 pM nM-1

Q: For `CO[C@]1(C)C[C@@H](c2ccccc2)c2c(c3cccc(O)c3oc2=O)O1`, which RPF is on record?
A: 42.8 pM nM-1

Q: How did the RPF turn out when `COC1(C)C[C@H](c2ccccc2)c2c(c3cc(O)ccc3oc2=O)O1` (some centres undefined) was run?
A: 20.3 pM nM-1

Q: Which RPF does the source give for `CO[C@]1(C)C[C@@H](c2ccccc2)c2c(c3ccc(O)cc3oc2=O)O1` here?
A: 14.9 pM nM-1

Q: `CO[C@]1(C)C[C@H](c2ccccc2)c2c(c3cccc(O)c3oc2=O)O1` was tested. Which RPF did it give?
A: 14.9 pM nM-1

Q: How did the RPF turn out when `CO[C@]1(C)C[C@@H](c2ccc(O)cc2)c2c(c3ccccc3oc2=O)O1` was run?
A: 73.5 pM nM-1

Q: For `CO[C@@]1(C)C[C@H](c2ccccc2)c2c(c3cccc(O)c3oc2=O)O1`, which RPF is on record?
A: 15.1 pM nM-1

Q: How did the RPF turn out when `COC1(C)C[C@H](c2ccc(O)cc2)c2c(c3ccccc3oc2=O)O1` (some centres undefined) was run?
A: 76.2 pM nM-1

Q: For `CO[C@]1(C)C[C@H](c2ccc(O)cc2)c2c(c3ccccc3oc2=O)O1`, which RPF is on record?
A: 52 pM nM-1

Q: How did the RPF turn out when `CO[C@]1(C)C[C@@H](c2ccccc2)c2c(c3cc(O)ccc3oc2=O)O1` was run?
A: 24.1 pM nM-1

Q: How did the RPF turn out when `CO[C@@]1(C)C[C@@H](c2ccccc2)c2c(c3cccc(O)c3oc2=O)O1` was run?
A: 34.6 pM nM-1

Q: How did the RPF turn out when `COC1(C)C[C@@H](c2ccccc2)c2c(c3ccc(O)cc3oc2=O)O1` (some centres undefined) was run?
A: 13.9 pM nM-1

Q: With `COc1c([C@H](CC(C)=O)c2ccc(O)cc2)c(=O)oc2ccccc12` as the molecule, how does the RPF read?
A: 85.3 pM nM-1

Q: Which RPF does the source give for `COc1c([C@H](CC(C)=O)c2ccccc2)c(=O)oc2ccc(O)cc12` here?
A: 11.5 pM nM-1

Q: With `COc1c([C@H](CC(C)=O)c2ccccc2)c(=O)oc2cc(O)ccc12` as the molecule, how does the RPF read?
A: 8.3 pM nM-1

Q: How did the RPF turn out when `COc1c([C@@H](CC(C)=O)c2ccccc2)c(=O)oc2cc(O)ccc12` was run?
A: 31.2 pM nM-1

Q: For `COc1c([C@@H](CC(C)=O)c2ccc(O)cc2)c(=O)oc2ccccc12`, which RPF is on record?
A: 47.8 pM nM-1

Q: How did the RPF turn out when `COc1c([C@@H](CC(C)=O)c2ccccc2)c(=O)oc2ccc(O)cc12` was run?
A: 19.1 pM nM-1

Q: How did the RPF turn out when `COC1(C)C[C@H](c2ccccc2)c2c(c3ccc(O)cc3oc2=O)O1` (some centres undefined) was run?
A: 19.3 pM nM-1

Q: Which results are given for `CC(=O)C[C@H](c1ccccc1)c1c(O)c2cc(O)ccc2oc1=O`?
A: Metabolism rate: 113.7 pmol/min/nmol P-450; RPF: 102 pmol/min/nmol

Q: With `CC(=O)C[C@H](c1ccc(O)cc1)c1c(O)c2ccccc2oc1=O` as the molecule, how does the Metabolism rate read?
A: 22.4 pmol/min/nmol P-450

Q: With `COC1(C)C[C@@H](c2ccccc2)c2c(c3cc(O)ccc3oc2=O)O1` (some centres undefined) as the molecule, how does the RPF read?
A: 14.8 pM nM-1

Q: For `CC(=O)C[C@@H](c1ccccc1)c1c(O)c2ccc(O)cc2oc1=O`, which Metabolism rate is on record?
A: 216.8 pmol/min/nmol P-450

Q: And the RPF?
A: 195 pmol/min/nmol

Q: Which Metabolism rate does the source give for `CC(=O)C[C@@H](c1ccccc1)c1c(O)c2cc(O)ccc2oc1=O` here?
A: 41.2 pmol/min/nmol P-450

Q: What about the RPF of the same molecule?
A: 37.1 pmol/min/nmol

Q: Which Metabolism rate does the source give for `CC(=O)C[C@@H](c1ccc(O)cc1)c1c(O)c2ccccc2oc1=O` here?
A: 13.7 pmol/min/nmol P-450

Q: Which RPF does the source give for `COC1(C)C[C@@H](c2ccc(O)cc2)c2c(c3ccccc3oc2=O)O1` (some centres undefined) here?
A: 64.8 pM nM-1
